Assay outcomes (PubChem)
PP5 inh: blocks human protein phosphatase 5 activity; P53041; purified PP5c, OMFP substrate fluorescence; inhibition, % at 6.7 µM; 320,000 tested, 0.18% active;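 active = inhibition above the campaign's mean inhibition across all tested compounds plus 3 SD, cut at about 9.5% in these data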;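 also: 0% = DMSO only and 100% = 100 µM cantharidin control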
HCV core dimer: HCV core protein dimerization inhibition | TR-FRET GST/Flag-core106 dimerization, 1536-well | inhibition, % at 5 µM | 300,000 tested, 0.33% active;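 active = inhibition above the mean of all tested compounds plus 3 SD, set per screening campaign, cut at about 45% in these data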
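assay system = GST-tagged and Flag-tagged HCV core protein residues 1-106 | controls = unlabelled core106 and no-GST-core106 wells | incubation = compound-protein-antibody incubation 4 h at 22.5 °C | probe or stimulus = Eu donor and XL665 acceptor anti-tag antibodies | read-out = % inhibition based on acceptor/donor emission ratio | signal = TR-FRET 671 and 617 nm emission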
PP1 counter: blocks human PP1-alpha phosphatase, a PP5 counter-screen; P62136; purified PP1alpha, OMFP fluorescence; 320,000 tested, 0.9% active; inhibition, % at 6.7 µM;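 active = inhibition above the mean inhibition of all tested compounds plus 3 SD, computed separately for each screening campaign, cut at about 15% in these data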
Target sequence (P62136 whole entry, looked up): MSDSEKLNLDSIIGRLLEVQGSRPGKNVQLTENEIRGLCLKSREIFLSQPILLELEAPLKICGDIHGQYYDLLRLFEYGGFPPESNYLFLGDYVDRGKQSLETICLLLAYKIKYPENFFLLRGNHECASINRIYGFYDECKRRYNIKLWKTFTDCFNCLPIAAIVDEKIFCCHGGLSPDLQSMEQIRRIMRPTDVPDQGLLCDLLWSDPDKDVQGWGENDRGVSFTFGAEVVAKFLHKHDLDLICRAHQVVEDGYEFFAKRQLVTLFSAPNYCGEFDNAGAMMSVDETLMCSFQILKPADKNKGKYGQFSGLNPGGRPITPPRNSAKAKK
Fh CTSL1 inh: cathepsin L1 inhibition, PFM18AAP counter-screen. recombinant F. hepatica cathepsin L1, Z-Leu-Arg-MCA fluorescence. inhibition, % at 5.96 µM. 300,000 tested, 0.49% active. AID 1906;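 active = inhibition above the mean of all tested compounds plus 3 SD, set per screening campaign, cut at about 17% in these data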;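 also: 0% = plate median of test compound wells and 100% = 1 µM Z-Phe-Ala-diazomethylketone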
NadD block: NadD (S. aureus) enzyme inhibition; purified NadD enzyme, colorimetric absorbance read-out; inhibition, % at 20 µM; AID 602399; 360,000 tested, 0.78% active; in the data active = inhibition above about 26%
Myeloid diff 2: compounds promoting myeloid differentiation | 360,000 tested, 1% active | ER-HoxA9 myeloid progenitors, lysozyme-GFP differentiation, flow cytometry | AID 624256 | calls only at 10 µM;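 active = normalized GFP-positive differentiation at or above the plate's own cutoff, the solvent-only control mean plus 3 SD; inconclusive = no clear call, values can overlap the other calls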;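 also: cells exposed to compound for four days before flow analysis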
The depositor's hits bear a star; i = inactive; ? = inconclusive; · = no result given; + = active, no number; ! = a repeat was not active. Compounds with a hit are over-represented: about 3.1% of the library has one in this group of screens.

SMILES	PP5 inh	HCV core dimer	PP1 counter	Fh CTSL1 inh	NadD block	Myeloid diff 2
COc1ccc(C)cc1Nc1n[n+](-c2ccccc2)c(-c2ccc(NC(C)=O)cc2)s1	3	-7	7	6	10	i
COc1cccc(C2CC(c3cccs3)=NN2C(=O)CSC2=NN3CCCC(=O)N=C3S2)c1OC (centres undefined)	1	15	3	11	-1	+
COC(=O)[C@@]12C[C@@H](CC(=O)NCCCCc3ccccc3)C(=O)N(Cc3ccc4c(c3)OCO4)C1=CCC(C)(C)C2	·	·	·	·	·	+
O=C(COC(=O)c1cccs1)NCC1CCCO1 (centres undefined)	0	-2	-2	-2	2	i
Cc1ccc(S(=O)(=O)Nn2c(C)ccc2C)cc1	2	67*	2	-3	28	i
COc1cccc(-c2nnc(NC(=O)c3ccc(S(=O)(=O)N4CC(C)OC(C)C4)cc3)o2)c1 (centres undefined)	-3	8	4	8	23	+
O=C(/C=C/c1ccc(NC(=O)c2ccccc2-c2ccccc2C(=O)O)cc1)c1ccccc1	0	35	17*	6	9	i
Cc1ccc(Cl)cc1NC(=O)CC1NC2CCCCC2NC1=O (centres undefined)	0	-4	-1	-1	-2	+
Cc1ccc(-c2nn(-c3ccccc3)cc2C=C2SC(=S)N(CCS(=O)(=O)O)C2=O)cc1	·	·	·	·	30*	i
COC(=O)c1ccc(C2C(C(=O)c3ccco3)=C(O)C(=O)N2CC2CCCO2)cc1 (centres undefined)	0	-5	3	-1	1	i
CC1(C)Cc2c(c(N3CCOCC3)nc3sc(-c4ccc(C(=O)O)o4)c(N)c23)CO1	1	-16	4	4	2	+
CC(=O)NC(c1ccc(Cl)cc1)c1ccc2cccnc2c1O (centres undefined)	·	·	·	·	1	?
CC(C)(C)OC1NS(=O)(=O)OCC1NCOC(Cl)(Cl)Cl (centres undefined)	-5	-18	-4	17*	6	i
Brc1ccc(C2=CC(c3cccs3)n3ncnc3N2)cc1 (centres undefined)	-6	10	-6	2	11	+
Cc1ccc(O)c([C@H](CCN(C(C)C)C(C)C)c2ccccc2)c1	2	-2	-1	1	-7	+!
CCNC(=O)CSc1nnc(-c2ccccc2)n1-c1ccc(OCC)cc1	1	1	-2	-1	-4	i
COc1ccccc1C(=O)NC(CCSC)C(=O)NCC(c1ccco1)N(C)C (centres undefined)	1	-9	2	27*	-5	i
CCCCCOc1ccc(Br)cc1/C(C)=N/NC1=NCCN1	3	-14	17*	-1	2	?
COc1cc2c(=O)n(CCC(=O)NCC3CCCO3)c(=O)n(CC(=O)Nc3ccc(C)cc3C)c2cc1OC (centres undefined)	1	9	1	1	-2	i
COc1cccc2cc(C(=O)CS(=O)(=O)c3ccc(Cl)cc3)c(=O)oc12	2	-1	3	-3	8	i
C/C(=N/Nc1ccc([N+](=O)[O-])cc1)c1c[nH]c2ccccc12	·	·	·	·	-1	+
COc1ccc(S(N)(=O)=O)cc1C(=O)OCCCC(=O)c1ccccc1	0	·	3	·	2	i
COc1cccc(C(=O)Nc2ccc(NC(=O)Cc3ccccc3)cc2)c1	1	-1	17*	1	-6	i
O=C(O)c1cccc(NC(=O)c2ccccc2NC(=O)c2cccc([N+](=O)[O-])c2)c1	0	2	2	3	-6	+
O=C(Nc1ccccc1OCc1ccccc1)c1ccccc1Br	3	5	-3	-2	-9	i
SMILES	PP5 inh	HCV core dimer	PP1 counter	Fh CTSL1 inh	NadD block	Myeloid diff 2
COc1ccc(Nc2nc(-c3sc(NC(C)=O)nc3C)cs2)cc1	1	59*	2	8	·	·
O=C(N/N=C/c1ccncc1)c1ccc(NC(=O)c2ccc(Cl)cc2)cc1	1	5	30*	-2	0	i
COc1cc(C2NC(=O)N(C)C(C)=C2C(=O)OCc2ccccc2)cc(Br)c1O (centres undefined)	2	2	-4	0	-2	i
COc1ccc(C(=O)c2coc3ccc(O)c(CN4CCCCC4)c23)cc1	2	-2	-2	-2	6	+
COc1ccc(S(=O)(=O)N(C)C[C@H]2Oc3c(NS(=O)(=O)c4ccc(F)cc4)cccc3C(=O)N([C@H](C)CO)C[C@@H]2C)cc1	·	·	·	·	2	i
Cc1ccc2c(c1)c(=O)c1c3n2CCN(C(=O)CCl)C3CC1 (centres undefined)	1	47*	5	77*	18	i
Cc1cc(C)nc(N/N=C/c2ccccc2OCc2ccc([N+](=O)[O-])cc2)n1	3	12	-3	-1	6	i
CC(C)Nc1ncnc2c1ncn2[C@H]1CN(Cc2ccc(Cl)cc2)C[C@@H](CO)O1	·	·	·	·	0	i
O=C(COC(=O)CCNS(=O)(=O)c1ccccc1)NC(=O)Cc1ccccc1	-1	·	3	·	-3	i
Cc1onc(-c2ccccc2Cl)c1C(=O)Nc1sc2c(c1C#N)CCC2	-2	5	1	1	-1	i
COc1ccc(CCNC(=O)c2nonc2N)cc1OC	2	-5	-1	3	3	i
CCN(CC(O)CON=C1c2ccccc2-c2ccccc21)S(=O)(=O)c1ccc(C)cc1 (centres undefined)	5	-2	1	-2	-11	i
COC(=O)c1nn(C)c(=O)[nH]c1=O	·	·	·	·	0	i
CC(N)c1csc(Nc2nccc(C(F)(F)F)n2)n1 (centres undefined)	·	·	·	·	8	i
CC(=O)N1c2ccccc2C(=O)C1N1CCCCC1 (centres undefined)	4	-4	-1	21*	0	i
O=C(CN1C(=O)COc2ccc(Cl)cc21)Nc1ccc2c(c1)OCCO2	2	2	0	-2	-4	+
CCN1/C(=C/c2ccc3cc(C)ccc3[n+]2C)Sc2ccc3sccc3c21	·	·	·	·	64*	i
CCC(CC)c1nnc(NC(=O)c2cccc(S(=O)(=O)N3CCOCC3)c2)s1	·	·	·	·	-1	i
CN(C)CCCN(C(=O)c1ccc2c(c1)CCCC2)c1nc2ccc(Cl)cc2s1	1	-8	10	-1	12	+
CCN(CC)C(=O)CC(c1ccc(F)cc1)c1ccco1 (centres undefined)	-5	19	-4	49*	9	i
